Values after ≈ are worked out from the molar mass of the structure shown. Active and inactive are the calls of the source. The rule behind the calls is not given here.
Columns and labels:
[1] = target: Signal transducer and activator of transcription 3 (Mus musculus, UniProt P42227); test: (§1) Inhibition of STAT3 DNA binding activity in mouse NIH/3T3 nuclear extract preincubated for 30 mins followed by [32P]hSIE addition measured after 30 mins by electrophoretic mobility shift assay
In short: (§2)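 STAT3 DNA-binding was measured by EMSA using nuclear extracts of equal total protein from v-Src-transformed fibroblasts containing activated STAT3. Extracts were preincubated for 30 min with 0–100 μM compound, then incubated with radiolabeled hSIE probe.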

[2] = Solubility of the compound in PBS at pH 7.4; assay type: physicochemical
In short: (§3)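 Aqueous solubility was determined in pH 7.4 PBS and in pH 6.8 buffered simulated intestinal fluid, reported in μg/mL.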

[3] = Solubility of the compound in simulated intestinal fluid at pH 6.8; assay type: physicochemical; in short: as §3
[4] = Apparent permeability of the compound from apical to basolateral side in human Caco2 cells; assay type: ADME, cell-based; conditions: Caco-2
[5] = target: Signal transducer and activator of transcription 3 (Homo sapiens) (UniProt P40763); test: Inhibition of STAT3 in human MDA-MB-231 cells assessed as reduction in p-STAT3(Y705) level at 5 uM after 1 to 24 hrs by immunoblot analysis; assay type: cell-based
Chain of Signal transducer and activator of transcription 3 (Homo sapiens) (P40763 whole entry): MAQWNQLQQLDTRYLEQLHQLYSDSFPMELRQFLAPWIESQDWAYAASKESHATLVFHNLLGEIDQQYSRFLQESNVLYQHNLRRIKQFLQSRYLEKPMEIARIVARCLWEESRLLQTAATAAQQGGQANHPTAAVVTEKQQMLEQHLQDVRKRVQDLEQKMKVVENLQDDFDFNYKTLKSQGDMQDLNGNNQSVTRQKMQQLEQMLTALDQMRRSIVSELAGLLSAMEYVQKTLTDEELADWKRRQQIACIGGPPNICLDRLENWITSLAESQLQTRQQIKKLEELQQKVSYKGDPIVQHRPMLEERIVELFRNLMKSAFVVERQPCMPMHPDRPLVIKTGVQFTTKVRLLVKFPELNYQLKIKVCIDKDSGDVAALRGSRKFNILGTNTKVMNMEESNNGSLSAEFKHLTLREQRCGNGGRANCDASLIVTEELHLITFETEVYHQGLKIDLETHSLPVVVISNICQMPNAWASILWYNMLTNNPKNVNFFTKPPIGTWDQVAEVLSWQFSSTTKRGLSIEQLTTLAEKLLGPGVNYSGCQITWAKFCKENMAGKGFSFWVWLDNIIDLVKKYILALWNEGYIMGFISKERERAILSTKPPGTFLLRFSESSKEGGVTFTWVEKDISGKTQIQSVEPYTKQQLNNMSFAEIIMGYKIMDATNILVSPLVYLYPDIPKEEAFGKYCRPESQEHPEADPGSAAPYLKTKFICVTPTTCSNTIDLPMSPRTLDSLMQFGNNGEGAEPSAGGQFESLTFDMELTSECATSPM

[6] = target: Signal transducer and activator of transcription 3 (Homo sapiens) (UniProt P40763); test: Inhibition of STAT3 in human MDA-MB-468 cells assessed as reduction in p-STAT3(Y705) level at 5 uM after 1 to 24 hrs by immunoblot analysis; assay type: cell-based
[7] = target: Signal transducer and activator of transcription 3 (Mus musculus) (UniProt P42227); test: as §1; in short: as §2
Chain of Signal transducer and activator of transcription 3 (Mus musculus) (P42227 whole entry): as the sequence (P40763 whole entry) above, with E760D counted along it

[8] = target: Signal transducer and activator of transcription 3 (Homo sapiens) (UniProt P40763); test: Inhibition of STAT3 DNA binding activity in human MDA-MB-231 nuclear extract at 10 uM after 3 hrs by electrophoretic mobility shift assay
In short: (§4)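 MDA-MB-231 breast cancer cells were exposed to 10 μM compound for 1, 3 or 24 h. Nuclear extracts of equal total protein were then assayed for STAT3 DNA-binding by EMSA.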

[9] = target: Signal transducer and activator of transcription 3 (Homo sapiens) (UniProt P40763); test: Inhibition of STAT3 DNA binding activity in human MDA-MB-231 nuclear extract at 10 uM after 1 hr by electrophoretic mobility shift assay; in short: as §4
[10] = target: Signal transducer and activator of transcription 3 (Homo sapiens) (UniProt P40763); test: Inhibition of STAT3 DNA binding activity in human MDA-MB-231 nuclear extract at 10 uM after 24 hrs by electrophoretic mobility shift assay; in short: as §4
[11] = target: Signal transducer and activator of transcription 3 (Homo sapiens) (UniProt P40763); test: Inhibition of STAT3 DNA binding activity in human MDA-MB-468 nuclear extract at 5 uM after 3 to 24 hrs by electrophoretic mobility shift assay
In short: (§5)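 MDA-MB-468 cells received 5 μM compound for 3 or 24 h. STAT3 DNA-binding in nuclear extracts of equal total protein was then analysed by EMSA.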

[12] = target: Signal transducer and activator of transcription 3 (Homo sapiens) (UniProt P40763); test: Inhibition of STAT3 in human C8161 cells assessed as reduction in p-STAT3(Y705) level at 10 to 20 uM after 1 to 3 hrs by immunoblot analysis; assay type: cell-based
[13] = target: Signal transducer and activator of transcription 3 (Homo sapiens) (UniProt P40763); test: Inhibition of STAT3 in human 1205 Lu cells assessed as reduction in p-STAT3(Y705) level at 10 to 20 uM after 1 to 3 hrs by immunoblot analysis; assay type: cell-based
[14] = target: Signal transducer and activator of transcription 3 (Homo sapiens) (UniProt P40763); test: Inhibition of STAT3 in human UACC-903 cells assessed as reduction in p-STAT3(Y705) level at 10 to 20 uM after 1 to 3 hrs by immunoblot analysis; assay type: cell-based
Homo sapiens [15] = species on record: Homo sapiens; test: Cytotoxicity against human C8161 cells harboring active STAT3 assessed as decrease in cell viability up to 20 uM after 48 hrs by MTT assay; assay type: functional, cell-based
Homo sapiens [16] = species on record: Homo sapiens; test: Cytotoxicity against human 1205 Lu cells harboring active STAT3 assessed as decrease in cell viability up to 20 uM after 48 hrs by MTT assay; assay type: functional, cell-based
Homo sapiens [17] = species on record: Homo sapiens; test: Cytotoxicity against human C81-61 cells harboring active STAT3 assessed as decrease in cell viability up to 20 uM after 48 hrs by MTT assay; assay type: functional, cell-based
[18] = Cytotoxicity against human AR7119 cells assessed as decrease in cell viability up to 20 uM after 48 hrs by MTT assay; assay type: cell-based
[19] = target: Signal transducer and activator of transcription 3 (Homo sapiens) (UniProt P40763); test: Inhibition of STAT3 DNA binding activity in human MDA-MB-468 nuclear extract at 5 uM after 24 hrs by electrophoretic mobility shift assay; in short: as §5
[20] = target: Signal transducer and activator of transcription 3 (Homo sapiens) (UniProt P40763); test: Inhibition of STAT3 in human MDA-MB-231 cells assessed as reduction in p-STAT3(Y705) level at 10 uM after 1 hr by immunoblot analysis; assay type: cell-based
[21] = target: Tyrosine-protein kinase JAK2 (Homo sapiens) (UniProt O60674); test: Inhibition of JAK2 phosphorylation in human MDA-MB-231 cells at 5 uM after 24 hrs by immunoblot analysis; assay type: cell-based
Chain of Tyrosine-protein kinase JAK2 (Homo sapiens) (O60674 whole entry): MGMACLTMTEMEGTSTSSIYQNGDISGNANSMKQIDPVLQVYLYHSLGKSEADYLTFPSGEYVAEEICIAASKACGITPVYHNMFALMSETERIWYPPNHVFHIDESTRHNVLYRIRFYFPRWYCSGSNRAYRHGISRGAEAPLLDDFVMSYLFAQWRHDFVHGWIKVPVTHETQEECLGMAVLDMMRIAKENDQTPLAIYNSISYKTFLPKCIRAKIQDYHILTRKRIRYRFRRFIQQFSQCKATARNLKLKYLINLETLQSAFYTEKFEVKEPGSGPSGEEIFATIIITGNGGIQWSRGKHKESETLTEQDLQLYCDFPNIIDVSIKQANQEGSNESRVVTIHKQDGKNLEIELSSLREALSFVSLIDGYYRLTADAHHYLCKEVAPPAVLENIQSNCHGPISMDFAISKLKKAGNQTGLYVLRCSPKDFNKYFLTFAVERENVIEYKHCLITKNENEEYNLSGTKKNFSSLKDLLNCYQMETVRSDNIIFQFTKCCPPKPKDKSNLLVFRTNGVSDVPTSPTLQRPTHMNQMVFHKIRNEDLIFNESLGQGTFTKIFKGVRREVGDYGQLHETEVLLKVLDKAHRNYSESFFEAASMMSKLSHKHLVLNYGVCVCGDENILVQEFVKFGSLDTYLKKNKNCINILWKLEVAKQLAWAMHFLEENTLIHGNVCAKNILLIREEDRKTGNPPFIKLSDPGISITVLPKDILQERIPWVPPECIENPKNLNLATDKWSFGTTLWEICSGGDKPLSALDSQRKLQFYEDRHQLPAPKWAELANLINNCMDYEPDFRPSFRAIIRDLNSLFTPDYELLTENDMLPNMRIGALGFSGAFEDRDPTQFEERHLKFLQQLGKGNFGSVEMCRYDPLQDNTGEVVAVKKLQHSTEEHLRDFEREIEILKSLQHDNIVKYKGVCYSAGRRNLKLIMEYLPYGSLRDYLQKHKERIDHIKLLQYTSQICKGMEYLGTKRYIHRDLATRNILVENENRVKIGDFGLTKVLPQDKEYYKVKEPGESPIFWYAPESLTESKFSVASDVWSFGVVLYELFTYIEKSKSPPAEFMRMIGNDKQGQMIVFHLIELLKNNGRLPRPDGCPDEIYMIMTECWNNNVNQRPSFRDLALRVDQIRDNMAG

[22] = target: Proto-oncogene tyrosine-protein kinase Src (Homo sapiens) (UniProt P12931); test: Inhibition of SRC phosphorylation in human MDA-MB-231 cells at 5 uM after 24 hrs by immunoblot analysis; assay type: cell-based
Chain of Proto-oncogene tyrosine-protein kinase Src (Homo sapiens) (P12931 2-536 limits assumed): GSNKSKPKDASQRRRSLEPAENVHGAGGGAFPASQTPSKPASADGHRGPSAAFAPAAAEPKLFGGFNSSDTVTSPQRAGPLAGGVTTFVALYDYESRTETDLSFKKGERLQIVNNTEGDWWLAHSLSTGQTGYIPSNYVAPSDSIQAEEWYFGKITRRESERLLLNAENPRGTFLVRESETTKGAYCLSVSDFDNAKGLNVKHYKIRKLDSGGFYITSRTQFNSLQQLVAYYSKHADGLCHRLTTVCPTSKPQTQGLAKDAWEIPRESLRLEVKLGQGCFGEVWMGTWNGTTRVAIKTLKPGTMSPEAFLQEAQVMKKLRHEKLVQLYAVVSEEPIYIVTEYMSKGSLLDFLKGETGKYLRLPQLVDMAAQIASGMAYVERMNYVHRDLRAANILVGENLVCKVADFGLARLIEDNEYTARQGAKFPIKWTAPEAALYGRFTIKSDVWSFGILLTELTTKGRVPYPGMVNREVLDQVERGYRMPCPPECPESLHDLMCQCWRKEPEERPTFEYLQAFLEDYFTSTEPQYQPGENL

[23] = target: Mitogen-activated protein kinase; ERK1/ERK2 (Homo sapiens) (UniProt P27361+P28482); test: Inhibition of ERK1/2 phosphorylation in human MDA-MB-231 cells at 5 uM after 24 hrs by immunoblot analysis; assay type: cell-based
Chain of Mitogen-activated protein kinase; ERK1/ERK2 (Homo sapiens) (P27361 whole entry, looked up): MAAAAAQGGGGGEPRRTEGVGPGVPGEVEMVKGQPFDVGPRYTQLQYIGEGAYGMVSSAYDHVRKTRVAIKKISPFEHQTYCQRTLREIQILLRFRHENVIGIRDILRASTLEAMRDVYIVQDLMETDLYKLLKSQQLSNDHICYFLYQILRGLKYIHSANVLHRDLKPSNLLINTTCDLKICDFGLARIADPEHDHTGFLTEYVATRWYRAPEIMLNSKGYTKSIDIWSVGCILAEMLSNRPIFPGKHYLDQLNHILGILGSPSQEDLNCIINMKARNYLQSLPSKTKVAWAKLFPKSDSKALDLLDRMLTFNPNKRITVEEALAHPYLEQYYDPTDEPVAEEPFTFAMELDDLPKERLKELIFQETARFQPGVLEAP
Chain of Mitogen-activated protein kinase; ERK1/ERK2 (Homo sapiens) (P28482 whole entry, looked up): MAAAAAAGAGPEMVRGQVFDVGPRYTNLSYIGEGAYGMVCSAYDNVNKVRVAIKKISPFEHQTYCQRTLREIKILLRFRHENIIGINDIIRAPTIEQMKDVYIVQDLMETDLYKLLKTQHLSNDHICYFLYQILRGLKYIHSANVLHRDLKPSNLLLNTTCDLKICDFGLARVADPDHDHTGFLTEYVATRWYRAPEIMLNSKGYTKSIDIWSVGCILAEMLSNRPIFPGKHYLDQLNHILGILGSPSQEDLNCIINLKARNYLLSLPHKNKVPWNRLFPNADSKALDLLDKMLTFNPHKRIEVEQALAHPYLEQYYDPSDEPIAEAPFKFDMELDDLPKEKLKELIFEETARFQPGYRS

MDA-MB-231 [24] = test: Cytotoxicity against human MDA-MB-231 cells harboring active STAT3 assessed as decrease in cell viability up to 10 uM after 72 hrs by CyQuant dye based assay; assay type: functional
In short: (§6)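 Cells were grown in 96-well format and treated once with 0–10 μM compound for 72 h. Viable cells were quantified by CyQuant proliferation assay and plotted as % viability against concentration. Data are mean ± SD of three independent determinations.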

MDA-MB-468 = test: Cytotoxicity against human MDA-MB-468 cells harboring active STAT3 assessed as decrease in cell viability up to 10 uM after 72 hrs by CyQuant dye based assay; assay type: functional; in short: as §6
MCF7 = test: Cytotoxicity against human MCF7 cells assessed as decrease in cell viability up to 10 uM after 72 hrs by CyQuant dye based assay; assay type: functional; in short: as §6
MDA-MB-231 [25] = test: Anticlonogenic activity against human MDA-MB-231 cells up to 3 uM after 4 hrs by crystal violet staining based assay; assay type: functional, cell-based
In short: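 Single-cell cultures of MDA-MB-231 cells were treated once and cultured until large colonies were visible. Colonies were then stained with crystal violet, counted and plotted.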

MDA-MB-231 [26] = test: Antimigratory activity against human MDA-MB-231 cells at 8 uM after 22 to […] hrs by inverted fluorescence microscope; assay type: functional, cell-based
In short: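 Confluent MDA-MB-231 cultures were wounded and treated once with or without 8 μM compound. Migration into the denuded area was followed over 23 h and imaged. Controls received 0.05% DMSO.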

[27] = Half life in human liver microsomes; assay type: ADME, microsome
[28] = Half life in mouse liver microsomes; assay type: ADME, microsome
MDA-MB-231 [29] = test: Cytotoxicity against human MDA-MB-231 cells harboring active STAT3 assessed as decrease in cell viability up to 5 uM after 72 hrs by trypan blue exclusion based phase-contrast microscopy; assay type: functional

Chain of Signal transducer and activator of transcription 3 (P42227 whole entry): as the sequence (P40763 whole entry) above, with E760D counted along it

CN(CC(=O)N(Cc1ccc(C2CCCCC2)cc1)c1ccc(C(=O)O)c(O)c1)S(=O)(=O)c1cc(F)cc(F)c1
IC50 [1]: > 26 µM

O=C([O-])c1ccc(N(Cc2ccc(C3CCOCC3)cc2)C(=O)[C@H]2CCCN2S(=O)(=O)c2c(F)c(F)c(F)c(F)c2F)cc1O.[Na+]
solubility [2]: 123 µg/mL
solubility [3]: 117 µg/mL
Papp A→B [4]: 0.2 ×10⁻⁶ cm/s

CN(CC(=O)N(Cc1ccc(C2CCCCC2)cc1)c1ccc(C(=O)O)c(O)c1)S(=O)(=O)c1cc(C(F)(F)F)cc(C(F)(F)F)c1
IC50 [1]: > 26 µM

O=C(O)c1ccc(N(Cc2ccc(C3CCCCC3)cc2)C(=O)[C@H]2CCCN2S(=O)(=O)c2c(F)c(F)c(F)c(F)c2F)c(F)c1
p-STAT3(Y705) reduction (qualitative call) [5]: Active
inhibition [6]: Active

C[C@H](C(=O)N(Cc1ccc(C2CCCCC2)cc1)c1ccc(C(=O)O)c(O)c1)N(C)S(=O)(=O)c1c(F)c(F)c(F)c(F)c1F [listing 1 of 2 here]
inhibition [7]: Active
inhibition [8]: Active
inhibition [9]: inactive
inhibition [10]: inactive
inhibition [11]: Active
p-STAT3(Y705) reduction (qualitative call) [5]: Active
inhibition [6]: Active
inhibition [12]: Active
inhibition [13]: Active
inhibition [14]: Active
Activity (Homo sapiens [15]): Active
Activity (Homo sapiens [16]): Active
Activity (Homo sapiens [17]): Active

C[C@H](C(=O)N(Cc1ccc(C2CCCCC2)cc1)c1ccc(C(=O)O)c(O)c1)N(C)S(=O)(=O)c1c(F)c(F)c(F)c(F)c1F [listing 2 of 2 here]
Activity [18]: Non-Toxic

CN(CC(=O)N(Cc1ccc(C2CCCCC2)cc1)c1ccc(C(=O)O)c(O)c1)S(=O)(=O)c1cccnc1
IC50 [1]: > 26 µM

C[C@H](C(=O)N(Cc1ccc(C2CCCCC2)cc1)c1ccc(C(=O)O)cc1Cl)N(C)S(=O)(=O)c1c(F)c(F)c(F)c(F)c1F
inhibition [19]: Active
inhibition [20]: Active
inhibition [21]: inactive
inhibition [22]: inactive
inhibition [23]: inactive
Activity (MDA-MB-231 [24]): Active
Activity (MDA-MB-468): Active
Activity (MCF7): inactive
Activity (MDA-MB-231 [25]): Active
Activity (MDA-MB-231 [26]): Active

CN(CC(=O)N(Cc1ccc(C2CCCCC2)cc1)c1ccc(C(=O)O)c(O)c1)S(=O)(=O)c1cc(F)ccc1F
IC50 [1]: > 26 µM

O=C(O)c1ccc(N(Cc2ccc(C3CCCCC3)cc2)C(=O)[C@@H]2CCCN2S(=O)(=O)c2c(F)c(F)c(F)c(F)c2F)c(F)c1
half-life [27]: 54 min
half-life [28]: 26 min
Papp A→B [4]: 0.1 ×10⁻⁶ cm/s

CN(CC(=O)N(Cc1ccc(C2CCCCC2)cc1)c1ccc(C(=O)O)cc1Cl)S(=O)(=O)c1c(F)c(F)c(F)c(F)c1F
IC50 [1]: 8.6 to 14.4 µM
inhibition [20]: Active
Activity (MDA-MB-231 [24]): Active
Activity (MDA-MB-468): Active
Activity (MCF7): inactive
Activity (MDA-MB-231 [25]): Active
Activity (MDA-MB-231 [26]): Active

CN(CC(=O)N(Cc1ccc(C2CCCCC2)cc1)c1ccc(C(=O)O)cc1)S(=O)(=O)c1c(F)c(F)c(F)c(F)c1F
solubility [2]: 7.6 µg/mL (≈ 12.4 µM)
solubility [3]: 14 µg/mL (≈ 22.9 µM)
half-life [27]: ≥ 17 min
half-life [28]: ≥ 17 min

CN(CC(=O)N(Cc1ccc(C2CCCCC2)cc1)c1ccc(C(=O)O)c(O)c1)S(=O)(=O)c1cc(F)cc(F)c1F
IC50 [1]: > 26 µM

CN(CC(=O)N(Cc1ccc(C2CCCCC2)cc1)c1ccc(C(=O)O)c(O)c1)S(=O)(=O)c1c(F)cc(F)cc1F
IC50 [1]: > 26 µM

C[C@@H](C(=O)N(Cc1ccc(C2CCCCC2)cc1)c1ccc(C(=O)NO)c(O)c1)N(C)S(=O)(=O)c1c(F)c(F)c(F)c(F)c1F
IC50 [1]: 6.8 µM

CN(CC(=O)N(Cc1ccc(C2CCCCC2)cc1)c1ccc(C(=O)O)c(Cl)c1)S(=O)(=O)c1c(F)c(F)c(F)c(F)c1F
IC50 [1]: 8.6 to 14.4 µM

CN(CC(=O)N(Cc1ccc(C2CCCCC2)cc1)c1ccc(C(=O)NO)cc1)S(=O)(=O)c1c(F)c(F)c(F)c(F)c1F
solubility [2]: 0.3 µg/mL (≈ 0.48 µM)
solubility [3]: 74 µg/mL (≈ 118 µM)
half-life [27]: ≥ 17 min
half-life [28]: ≥ 17 min

O=C(O)c1ccc(N(Cc2ccc(C3CCCCC3)cc2)C(=O)[C@H]2CCCN2S(=O)(=O)c2c(F)c(F)c(F)c(F)c2F)cc1O
p-STAT3(Y705) reduction (qualitative call) [5]: Active
inhibition [6]: Active
Activity (MDA-MB-231 [24]): Active
Activity (MDA-MB-468): Active
Activity (MCF7): inactive

C[C@H](C(=O)N(Cc1ccc(C2CCCCC2)cc1)c1ccc(C(=O)[O-])c(O)c1)N(C)S(=O)(=O)c1c(F)c(F)c(F)c(F)c1F.[Na+]
solubility [3]: 127 µg/mL

C[C@H](C(=O)N(Cc1ccc(C2CCCCC2)cc1)c1ccc(C(=O)O)cc1F)N(C)S(=O)(=O)c1c(F)c(F)c(F)c(F)c1F
p-STAT3(Y705) reduction (qualitative call) [5]: Active
inhibition [6]: Active
Activity (MDA-MB-231 [24]): Active
Activity (MDA-MB-468): Active
Activity (MDA-MB-231 [29]): Active
Activity (MCF7): inactive

Cc1cc(C(=O)O)ccc1N(Cc1ccc(C2CCCCC2)cc1)C(=O)CN(C)S(=O)(=O)c1c(F)c(F)c(F)c(F)c1F
inhibition [7]: inactive
inhibition [20]: Active
Activity (MDA-MB-231 [24]): Active
Activity (MDA-MB-468): Active
Activity (MCF7): inactive
Activity (MDA-MB-231 [25]): Active
Activity (MDA-MB-231 [26]): Active

O=C(NO)c1ccc(N(Cc2ccc(C3CCCCC3)cc2)C(=O)[C@H]2CCCN2S(=O)(=O)c2c(F)c(F)c(F)c(F)c2F)cc1O
IC50 [1]: 5.5 µM

C[C@@H](C(=O)N(Cc1ccc(C2CCCCC2)cc1)c1ccc(C(=O)O)c(O)c1)N(C)S(=O)(=O)c1c(F)c(F)c(F)c(F)c1F
inhibition [8]: Active
inhibition [9]: inactive
inhibition [10]: Active

CN(CC(=O)N(Cc1ccc(C2CCCCC2)cc1)c1ccc(C(=O)O)c(O)c1)S(=O)(=O)c1ccc(F)c(F)c1F
IC50 [1]: > 26 µM
